The results in this text go back to ChEMBL document CHEMBL1153057, “Chemical constituents of propolis from Myanmar and their preferential cytotoxicity against a human pancreatic cancer cell line” (2009).

The structures appear in SMILES notation. The source made the active and inactive calls. No cut-off for these calls is given here. Bounds are passed on as bounds.

The subject of experiment [1] is PANC-1. The experiment can be described thus: Cytotoxicity against human PANC1 cells in nutrient-deprived condition assessed as 50% cell death after 24 hrs by WST8 assay. In kind it is functional. The method in brief:
(§1)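 PANC-1 cells, 2 × 10⁴ per well, grown 24 h in DMEM at 37 °C under 5% CO2, PBS-washed, then switched to DMEM or nutrient-deprived medium (glucose-, amino acid- and serum-free salts, vitamins, 25 mM HEPES, pH 7.4) holding serial dilutions for 24 h. Viability by WST-8 (10% in DMEM, 3 h, A450), blank-corrected against untreated control, mean of three wells. PC100/PC50 = concentration killing 100%/50% of cells preferentially in NDM.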

For experiment [2], the system named is PANC-1. The experiment is described as follows: Cytotoxicity against human PANC1 cells in nutrient-deprived condition assessed as 100% cell death after 24 hrs by WST8 assay. In kind it is functional. Summed up: as §1
Experiment [3] concerns PANC-1. The experiment is described as follows: Induction of apoptosis in human PANC1 cells in nutrient deprived condition assessed as morphological changes at 6.25 uM within 24 hrs of treatment using phase contrast microscopy by WST8 assay. The experiment is classed as functional, cell-based. (Formazan colour is commonly taken as a measure of viable cells.)
For experiment [4], the system named is PANC-1. The experiment can be described thus: Cytotoxicity against human PANC1 cells in nutrient-deprived condition assessed as complete preferential cell death at 6.25 uM within 24 hrs of starvation by WST8 assay. In kind it is functional.
Experiment [5] has as its system PANC-1. The experiment is described as follows: Cytotoxicity against human PANC1 cells in nutrient-deprived condition assessed as complete preferential cell death at 50 uM within 6 hrs of treatment by WST8 assay. The experiment is classed as functional.

As to `C/C(=C\CC[C@@H](C)[C@H]1CC[C@@]2(C)[C@@H]3CC[C@@H]4[C@@]5(CCC(=O)[C@@]4(C)CO)C[C@@]35CC[C@]12C)C(=O)O`, the PC50 in experiment [1] was more than 100 µM. Besides, in experiment [2], the CD100 was more than 100 µM.
With `CC(C)=CCc1c(O)cc(O)c2c1O[C@H](c1ccc(O)cc1)CC2=O` [SOPHORAFLAVANONE B], the PC50 in experiment [1] was 39.4 µM. The CD100 in experiment [2] worked out at 50 µM.
On to `C[C@H](CC/C=C(\CO)C(=O)O)[C@H]1CC[C@@]2(C)[C@@H]3CC[C@H]4C(C)(C)[C@H](O)CC[C@@]45C[C@@]35CC[C@]12C`, for which, in experiment [1], the PC50 was 15.5 µM. Moreover, the CD100 in experiment [2] turned out to be 25 µM.
The matching figures for `C/C(=C\CC(O)[C@@H](C)[C@H]1CC[C@@]2(C)[C@@H]3CC[C@H]4C(C)(C)[C@H](O)CC[C@@]45C[C@@]35CC[C@]12C)C(=O)O` (stereo partly specified): 13.4 µM and 25 µM.
The matching figures for `COc1ccc([C@@H]2CC(=O)c3c(O)cc(O)c(CC=C(C)C)c3O2)cc1CC=C(C)C`: 7.9 µM and 12.5 µM.
The matching figures for `C/C(=C\CC[C@@H](C)[C@H]1CC[C@@]2(C)[C@@H]3CC[C@H]4C(C)(C)C(=O)CC[C@@]45C[C@@]35CC[C@]12C)C(=O)O` [MANGIFERONIC ACID]: more than 100 µM and more than 100 µM.
On to `CC(C)=CCc1cc([C@@H]2CC(=O)c3c(O)cc(O)c(CC=C(C)C)c3O2)ccc1O` [LESPEDEZAFLAVANONE B], for which the PC50 in experiment [1] stood at 19.8 µM. Moreover, the CD100 in experiment [2] was 25 µM.
The matching figures for `C[C@H](CC/C=C(\CO)C(=O)O)[C@H]1CC[C@@]2(C)[C@@H]3CC[C@@H]4[C@@]5(CCC(=O)[C@@]4(C)CO)C[C@@]35CC[C@]12C`: more than 100 µM and more than 100 µM.
On the same counts, the results for `C/C(C=O)=C\CC[C@@H](C)[C@H]1CC[C@@]2(C)[C@@H]3CC[C@H]4C(C)(C)[C@@H](O)CC[C@@]45C[C@@]35CC[C@]12C` are more than 100 µM and more than 100 µM.
On the same counts, the results for `C/C(=C\CC[C@@H](C)[C@H]1CC[C@@]2(C)[C@@H]3CC[C@H]4C(C)(C)[C@@H](O)CC[C@@]45C[C@@]35CC[C@]12C)C(=O)O` [MANGIFEROLIC ACID] are more than 100 µM and more than 100 µM.
With `C/C(=C\C(O)C[C@@H](C)[C@H]1CC[C@@]2(C)[C@@H]3CC[C@H]4C(C)(C)C(=O)CC[C@@]45C[C@@]35CC[C@]12C)C(=O)O` (stereo partly specified), in experiment [1], the PC50 amounted to 28 µM. Further, in experiment [2], the CD100 is 50 µM.
For `C[C@H](CC/C=C(\CO)C(=O)O)[C@H]1CC[C@@]2(C)[C@@H]3CC[C@H]4C(C)(C)[C@@H](O)CC[C@@]45C[C@@]35CC[C@]12C`, the PC50 in experiment [1] was more than 100 µM. Further, the CD100 in experiment [2] was more than 100 µM.
On to `C/C(=C/C=C/[C@@H](C)[C@H]1CC[C@@]2(C)[C@@H]3CC[C@H]4C(C)(C)C(=O)CC[C@@]45C[C@@]35CC[C@]12C)C(=O)O`, for which the outcome in experiment [3] was Active. Moreover, the Activity in experiment [4] and in experiment [5] was 100% throughout. Besides, the PC50 in experiment [1] turned out to be 4.3 µM. In addition, the CD100 in experiment [2] was 6.3 µM.
In the case of `C/C(=C\C(O)C[C@@H](C)[C@H]1CC[C@@]2(C)[C@@H]3CC[C@H]4C(C)(C)[C@@H](O)CC[C@@]45C[C@@]35CC[C@]12C)C(=O)O` (stereo partly specified), the PC50 in experiment [1] was more than 100 µM. In addition, the CD100 in experiment [2] is more than 100 µM.
In the case of `O=c1[nH]cc(F)c(=O)[nH]1` [FLUOROURACIL], the PC50 in experiment [1] was more than 100 µM. Moreover, the CD100 in experiment [2] was more than 100 µM.
For the compound `CC(=O)O[C@H]1C(=O)[C@@]2(C)[C@H]([C@H](OC(=O)c3ccccc3)[C@]3(O)C[C@H](OC(=O)[C@H](O)[C@@H](NC(=O)c4ccccc4)c4ccccc4)C(C)=C1C3(C)C)[C@]1(OC(C)=O)CO[C@@H]1C[C@@H]2O` [PACLITAXEL], the PC50 in experiment [1] is more than 100 µM. Further, in experiment [2], the CD100 is more than 100 µM.
As for `C[C@H](CC/C=C(\CO)C(=O)O)[C@H]1CC[C@@]2(C)[C@@H]3CC[C@H]4C(C)(C)C(=O)CC[C@@]45C[C@@]35CC[C@]12C`, the PC50 in experiment [1] was 38.5 µM. Besides, the CD100 in experiment [2] came out at 50 µM.
Consider `COc1cc(C[C@H]2C(=O)OC[C@@H]2Cc2ccc(OC)c(OC)c2)ccc1O` [ARCTIGENIN], for which, in experiment [1], the PC50 was determined as 0.4 µM. The CD100 in experiment [2] is 1 µM.
In the case of `C/C(=C\CC[C@@H](C)[C@H]1CC[C@@]2(C)[C@@H]3CC[C@H]4C(C)(C)[C@H](O)CC[C@@]45C[C@@]35CC[C@]12C)C(=O)O` [ISOMANGIFEROLIC ACID], the PC50 in experiment [1] turned out to be 13.7 µM. Besides, in experiment [2], the CD100 is 25 µM.
